From ChEMBL document CHEMBL4706740, “Structure-Activity Study of Nitazoxanide Derivatives as Novel STAT3 Pathway Inhibitors” (ACS Med Chem Lett, 2021) come the findings set out here.

Data set [1] concerns HeLa. Kind of data set: Induction of cell cycle arrest in human HeLa cells assessed as accumulation at S phase at 40 uM measured after 24 hrs by flow cytometry analysis (reference value: 34.04%). It counts as functional.
The subject of data set [2] is HeLa. Kind of data set: Induction of apoptosis in human HeLa cells assessed as early apoptotic cells at 40 uM incubated for 24 hrs by Annexin V-FITC/PI staining based flow cytometry (reference value: 2.84%). It counts as functional.
Data set [3] relates to HeLa. Kind of data set: Induction of apoptosis in human HeLa cells assessed as necrotic cells at 40 uM incubated for 24 hrs by Annexin V-FITC/PI staining based flow cytometry (reference value: 0.02%). The class given is functional.
Data set [4] addresses Signal transducer and activator of transcription 3 (Homo sapiens) (UniProt P40763). Kind of data set: Inhibition of IL-6 induced STAT3 transcriptional activity in human HEK-Blue IL-6 cells assessed as secreted embryonic alkaline phosphatase reporter gene expression at 10 uM by microplate reader. It counts as cell-based. The essentials:
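Single-concentration screen in HEK-Blue IL-6 cells: % inhibition of the SEAP reporter read-out of STAT3 pathway activity, with viability checked by MTT in parallel. Values are averages of three independent experiments.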

A short description of data set [5]: Elimination Half life in Sprague-Dawley rat at 5 mg/kg, iv. The class given is ADME, organism-based. The note with it: in vivo, read-out: beta t1/2 (converted). The gist of the method: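 Rats, n = 3 per group, received a single dose either intragastrically (25 mg/kg) or intravenously (5 mg/kg). Plasma concentration–time curves were used to derive t1/2α, t1/2β, Vd/F, CL/F, AUC0–∞, Tmax and Cmax. Absolute oral bioavailability was calculated from the ig and iv data.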

Data set [6] has as its target T1, Signal transducer and activator of transcription 5A (Homo sapiens) (UniProt P42229).
T1 sequence (whole entry): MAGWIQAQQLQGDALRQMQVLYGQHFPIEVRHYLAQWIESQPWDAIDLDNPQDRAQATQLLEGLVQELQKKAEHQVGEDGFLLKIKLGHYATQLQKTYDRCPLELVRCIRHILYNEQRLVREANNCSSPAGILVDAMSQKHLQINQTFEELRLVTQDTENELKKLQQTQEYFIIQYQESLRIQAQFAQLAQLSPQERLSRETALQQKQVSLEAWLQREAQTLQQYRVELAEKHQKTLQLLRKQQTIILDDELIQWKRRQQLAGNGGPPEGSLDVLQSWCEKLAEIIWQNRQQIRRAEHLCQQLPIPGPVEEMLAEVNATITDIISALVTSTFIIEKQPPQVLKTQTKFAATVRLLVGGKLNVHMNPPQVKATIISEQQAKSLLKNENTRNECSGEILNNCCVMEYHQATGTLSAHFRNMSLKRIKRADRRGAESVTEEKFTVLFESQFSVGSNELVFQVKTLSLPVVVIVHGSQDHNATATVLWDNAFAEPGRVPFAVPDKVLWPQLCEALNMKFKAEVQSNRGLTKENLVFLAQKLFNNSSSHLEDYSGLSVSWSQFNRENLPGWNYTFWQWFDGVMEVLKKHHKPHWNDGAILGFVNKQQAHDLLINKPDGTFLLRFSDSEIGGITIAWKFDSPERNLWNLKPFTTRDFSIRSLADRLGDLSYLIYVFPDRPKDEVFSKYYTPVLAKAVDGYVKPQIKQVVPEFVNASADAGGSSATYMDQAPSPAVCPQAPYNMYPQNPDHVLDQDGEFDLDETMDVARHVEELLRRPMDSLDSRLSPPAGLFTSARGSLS
As to the kind of experiment: Inhibition of STAT5 (unknown origin).

Data set [7] deals with Signal transducer and activator of transcription 3 (Homo sapiens) (UniProt P40763). Kind of data set: Binding affinity to GST-tagged human STAT3 using 5-carboxyfluorescein labelled peptide incubated for 1 hr by fluorescence polarization assay.
For data set [8] the target is unchanged. As to the kind of experiment: Inhibition of STAT3 in human Hela cell lysate assessed as inhibition of protein and DNA interaction upto 200 uM incubated 30 mins by electrophoretic mobility shift assay. The class given is subcellular. The note with it: dose microM <=200, time 30.0 min.

Active and inactive are the calls of the source. The rule behind the calls is not given here.

Signal transducer and activator of transcription 3 (Homo sapiens), sequence (P40763 whole entry): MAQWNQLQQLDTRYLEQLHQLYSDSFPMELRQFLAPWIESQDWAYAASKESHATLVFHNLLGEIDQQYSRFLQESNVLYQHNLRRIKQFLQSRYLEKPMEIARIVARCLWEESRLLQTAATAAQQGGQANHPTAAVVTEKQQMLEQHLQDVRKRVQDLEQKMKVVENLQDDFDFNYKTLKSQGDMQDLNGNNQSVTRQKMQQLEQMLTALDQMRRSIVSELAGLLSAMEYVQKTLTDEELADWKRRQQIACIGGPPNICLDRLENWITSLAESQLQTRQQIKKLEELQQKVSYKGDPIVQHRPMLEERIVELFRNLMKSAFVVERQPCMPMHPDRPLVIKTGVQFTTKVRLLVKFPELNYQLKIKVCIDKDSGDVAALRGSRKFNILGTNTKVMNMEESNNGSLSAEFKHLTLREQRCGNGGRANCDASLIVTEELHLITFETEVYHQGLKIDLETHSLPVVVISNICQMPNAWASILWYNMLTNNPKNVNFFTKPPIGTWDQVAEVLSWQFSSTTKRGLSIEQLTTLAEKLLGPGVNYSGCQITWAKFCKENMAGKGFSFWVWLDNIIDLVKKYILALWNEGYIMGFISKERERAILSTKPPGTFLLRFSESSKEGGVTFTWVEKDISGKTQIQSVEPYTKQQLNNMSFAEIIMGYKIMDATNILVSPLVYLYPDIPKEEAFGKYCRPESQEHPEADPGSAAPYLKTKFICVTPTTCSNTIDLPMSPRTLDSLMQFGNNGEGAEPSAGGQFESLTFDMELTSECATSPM

Consider `CC(=O)Oc1ccccc1C(=O)Nc1ncc([N+](=O)[O-])s1` [NITAZOXANIDE], for which the Activity in the data set on HeLa [1] is on record as 22.76%; with HeLa [2] it was 7.48%; with HeLa [3], 0.06%. In addition, the inhibition in data set [4] was found to be 54.6%. In addition, the half-life in data set [5] is 18 min. Further, the inhibition result in data set [6] and in data set [8] was “inactive” in each case. Besides, the outcome in data set [7] was inactive.
